Screening results: PubChem BioAssay, several laboratories
This is a sample that favours compounds with a hit; in the whole collection about 1.4% have one here.
Tb MetRS inh: T. brucei MetRS inhibitors, primary screen, biochemical, luminescence; methionyl-tRNA synthetase (Trypanosoma brucei brucei); purified T. brucei MetRS, ATP depletion, Kinase-Glo luminescence; inhibition, % at 11.9 µM; 0.4% of 360,000 active;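 active = inhibition above a per-plate cutoff of the control wells' mean inhibition plus 3 SD, cut at about 5.5% in these data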;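 also: 0% = DMSO wells median and 100% = median of wells with control inhibitor compound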
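Test system: purified T. brucei MetRS enzyme. Also added: ATP, methionine and E. coli bulk tRNA substrates. Compound: 11.9 µM single point. Schedule: 15 min enzyme-compound preincubation, 2 h reaction, 10 min detection, 25 °C. Signal: luciferase luminescence of residual ATP, Kinase-Glo. Evaluation: percent inhibition versus plate control medians. Controls: DMSO wells, low control.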
HDAC3 inhib: HDAC3 deacetylase inhibitors, primary screen, biochemical, fluorescence, cell-free homogeneous; Histone deacetylase 3 (Homo sapiens), O15379; recombinant HDAC3, fluorogenic peptide/trypsin coupled; 0.15% of 320,000 active; inhibition, % at 8.3 µM; in the data active = inhibition above about 26%, passing the limit was not always enough
IDE cell activ: human IDE activators in live cells, primary screen, fluorescence polarization, HEK cells, FAbeta-B substrate | FAbeta-B cleavage; 0% vehicle, 100% cell-free pure enzyme wells | AID 493087, 2011 | Insulin-degrading enzyme (Homo sapiens), P14735 | 0.073% of 340,000 active | activation, % at 5.96 µM;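 active = activation above the mean of all tested compounds plus 3 SD, set per screening campaign, cut at about 17% in these data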
Target sequence (P14735 whole entry, looked up): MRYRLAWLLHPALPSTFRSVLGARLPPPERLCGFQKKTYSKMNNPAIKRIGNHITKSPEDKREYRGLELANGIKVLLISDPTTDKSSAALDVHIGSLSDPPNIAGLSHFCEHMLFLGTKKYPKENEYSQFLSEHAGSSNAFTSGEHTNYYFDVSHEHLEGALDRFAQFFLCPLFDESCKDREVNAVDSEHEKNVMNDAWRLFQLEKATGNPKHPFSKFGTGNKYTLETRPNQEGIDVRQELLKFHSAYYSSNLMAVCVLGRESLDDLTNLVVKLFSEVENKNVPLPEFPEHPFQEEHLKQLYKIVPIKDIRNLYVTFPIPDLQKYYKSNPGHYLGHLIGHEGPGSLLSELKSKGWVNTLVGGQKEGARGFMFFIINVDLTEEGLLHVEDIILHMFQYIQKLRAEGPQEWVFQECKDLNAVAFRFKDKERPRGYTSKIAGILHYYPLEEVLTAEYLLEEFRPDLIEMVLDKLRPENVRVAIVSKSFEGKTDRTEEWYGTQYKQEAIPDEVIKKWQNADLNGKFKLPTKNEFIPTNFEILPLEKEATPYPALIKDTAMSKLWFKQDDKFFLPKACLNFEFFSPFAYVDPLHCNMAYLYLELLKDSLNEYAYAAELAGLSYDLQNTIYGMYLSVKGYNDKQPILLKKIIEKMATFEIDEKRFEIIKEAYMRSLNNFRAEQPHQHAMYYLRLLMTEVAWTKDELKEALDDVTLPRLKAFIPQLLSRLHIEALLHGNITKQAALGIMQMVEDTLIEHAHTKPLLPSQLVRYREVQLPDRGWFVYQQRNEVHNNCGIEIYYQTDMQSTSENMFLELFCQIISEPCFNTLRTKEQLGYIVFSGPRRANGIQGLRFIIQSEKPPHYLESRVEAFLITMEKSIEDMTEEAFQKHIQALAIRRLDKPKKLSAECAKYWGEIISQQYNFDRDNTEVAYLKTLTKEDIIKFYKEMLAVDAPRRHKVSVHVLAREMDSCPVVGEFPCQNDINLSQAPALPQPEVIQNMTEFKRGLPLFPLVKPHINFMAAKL
IDE inh: human IDE inhibitors in live cells, primary screen, fluorescence polarization, HEK cells, FAbetaB substrate; FAbetaB cleavage; inhibition, % at 5.59 µM; 0.41% of 320,000 active; AID 434962, 2010;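 active = percent inhibition above the average of all tested compounds plus 3 SD, set per screening campaign, cut at about 16% in these data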;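 also: IDE supplied by intact live HEK cells; FP after avidin binding of uncleaved biotin substrate so inhibition keeps polarization high; 0% = DMSO wells and 100% = 60 µM reference IDE inhibitor Ii1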
Efflux pump mplx: inhibitors of Candida efflux pumps in yeast, primary screen, S. cerevisiae, Nile Red, multiplex | AID 485275, 2010 | S. cerevisiae Candida pump triplex | inhibition, % at 10 µM | 0.44% of 330,000 active;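 active = plate passing quality check with inhibition over a set limit, or well fluorescence over plate mean plus 4 SD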;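 also: Nile Red retained in pooled yeast measured as flow cytometry median fluorescence; 0% = buffer negative control and 100% = Enniatin B positive control; higher means more Nile Red kept so more efflux inhibition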
CR mimetic SO: reduction of superoxide in aged yeast, primary screen, HTS; S. cerevisiae aged cells, superoxide DHE fluorescence; stronger effect = lower value; superoxide response (% of plate mean), % at 10 µM; 0.18% of 330,000 active; AID 2690, 2010;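 active = superoxide response under a set limit, about three screen SD below normal, cut at about 65% in these data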;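 also: yeast aged for seven days with compound at 30 °C before DHE staining; 100% = average MFI of all compound-treated wells on the plate with controls excluded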
TbMetRS confirm: T. brucei MetRS inhibitors, confirmation, biochemical, luminescence; shares compounds with Tb MetRS inh; T. brucei MetRS enzyme, luminescence (ATP depletion); inhibition, % at 11.9 µM; 93% of 1,400 active; AID 624412, 2012; in the data active = inhibition above about 7%
Jurkat tox: Jurkat T cell cytotoxicity, cytotoxicity control for T. brucei MetRS inhibitor project, luminescence, high throughput; shares compounds with Tb MetRS inh; Jurkat cells viability, ATP luminescence; inhibition, % at 8.3 µM; 12% of 1,400 active; AID 624413, 2012; in the data active = inhibition above about 15%;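 also: 0% = vehicle and 100% = reference inhibitor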
Tb MetRS inh FP: T. brucei MetRS inhibitors, orthogonal assay for T. brucei MetRS inhibitor project, biochemical, fluorescence polarization; inhibition, % at 11.9 µM; purified T. brucei MetRS; 44% of 1,400 active; shares compounds with Tb MetRS inh; in the data active = inhibition above about 17%;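 also: 0% = vehicle wells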
An asterisk follows results filed as active.

What do the screens show for `COc1cccc(C2=Cc3ccc(F)cc3C(CC(C)=O)N2c2ccc(C#CC3(O)CCCCC3)cc2)c1` (stereo unspecified)?
Tb MetRS inh: -0.1

How did O=C(COc1ccc(Cl)cc1Cl)NC1CC1 do in these assays?
Tb MetRS inh: 0.5

Results for O=C(Oc1ccc2ccccc2c1Br)N1CCCCCC1 ?
Tb MetRS inh: -1.3; HDAC3 inhib: 15.3; IDE cell activ: 2.8; IDE inh: 1.2; Efflux pump mplx: 0.0; CR mimetic SO: 107.8

Results for CCNC(=S)N(CCc1ccccc1C)Cc1cc2cc(OC)c(OC)cc2[nH]c1=O ?
Tb MetRS inh: -0.6; HDAC3 inhib: -7.4; IDE cell activ: 3.3; IDE inh: -3.9; Efflux pump mplx: 0.4; CR mimetic SO: 68.4

Results for O=C(NCCO)c1c(O)c2cccc3c2n(c1=O)CC3 ?
Tb MetRS inh: -0.3; HDAC3 inhib: 3.8; IDE cell activ: 0.2; IDE inh: -2.3; Efflux pump mplx: 0.0; CR mimetic SO: 94.3

How did CN(Cc1cc(Cl)cc(Cl)c1)[C@H]1C[C@H]2c3[nH]c4ccccc4c3CCN2C(=O)[C@H]1CO do in these assays?
Tb MetRS inh: 62.5*; TbMetRS confirm: 105.5*; Jurkat tox: -2.9; Tb MetRS inh FP: 86.4*

What do the screens show for `NC(=NCCc1c[nH]c2ccccc12)NC(=O)c1ccc(Cl)cc1`?
Tb MetRS inh: 28.9*; HDAC3 inhib: -5.8; IDE cell activ: 5.5; IDE inh: 6.6; Efflux pump mplx: -0.1; CR mimetic SO: 104.2; TbMetRS confirm: 34.9*; Jurkat tox: 1.9; Tb MetRS inh FP: 15.9

How did CCCCC(=O)NC(c1ccco1)c1cc(Cl)c2cccnc2c1O (stereo unspecified) do in these assays?
Tb MetRS inh: 0.3; HDAC3 inhib: 0.4; IDE cell activ: -1.4; IDE inh: -0.8; Efflux pump mplx: 0.1; CR mimetic SO: 97.8

How did O=C(NCc1cccc(Cl)c1)NCc1cccc(Cl)c1 do in these assays?
Tb MetRS inh: 6.2*; HDAC3 inhib: 3.1; IDE cell activ: 6.1; IDE inh: 0.1; Efflux pump mplx: -1.0; CR mimetic SO: 100.2; TbMetRS confirm: 9.3*; Jurkat tox: 9.4; Tb MetRS inh FP: 8.1

How did CN(C)S(=O)(=O)N1CCN(c2ccccc2)CC1 do in these assays?
Tb MetRS inh: -1.3; HDAC3 inhib: -2.9; IDE cell activ: 4.7; IDE inh: -0.2; Efflux pump mplx: 0.0; CR mimetic SO: 91.3

What do the screens show for `CCc1ccc(NC(=S)N(Cc2ccc(Cl)cc2)Cc2ccc(C(=O)O)cc2)cc1`?
Tb MetRS inh: 0.5; HDAC3 inhib: 3.5; IDE cell activ: 1.0; IDE inh: 3.9; Efflux pump mplx: 0.2; CR mimetic SO: 122.0

How did CCN1/C(=C\C(C)=O)Sc2ccc(OC)cc21 do in these assays?
Tb MetRS inh: -0.1; HDAC3 inhib: -2.9; IDE cell activ: 3.2; IDE inh: 1.4; Efflux pump mplx: -0.1; CR mimetic SO: 96.2

How did O=C(Nc1ccccc1)c1ccc(=O)n(Cc2ccc(F)c(F)c2)c1 do in these assays?
Tb MetRS inh: 9.6*; HDAC3 inhib: -0.9; IDE cell activ: 2.0; IDE inh: 2.1; Efflux pump mplx: 0.4; CR mimetic SO: 106.3; TbMetRS confirm: 17.9*; Jurkat tox: 2.6; Tb MetRS inh FP: 5.6

How did CCOc1cccc(C(c2c(C)n(C)n(-c3ccccc3)c2=O)c2c(C)n(C)n(-c3ccccc3)c2=O)c1OC do in these assays?
Tb MetRS inh: -0.4; HDAC3 inhib: -3.0; IDE cell activ: 2.2; IDE inh: -0.2; Efflux pump mplx: -0.2; CR mimetic SO: 91.3

What do the screens show for `CCn1c(C)cc2c(c1=O)C(c1ccc3c(c1)OCO3)C(C#N)=C(N)O2` (stereo unspecified)?
Tb MetRS inh: 22.7*; HDAC3 inhib: 3.5; IDE cell activ: 7.1; IDE inh: 1.3; Efflux pump mplx: 0.0; CR mimetic SO: 79.8; TbMetRS confirm: 2.1; Jurkat tox: 4.1; Tb MetRS inh FP: 3.4

Results for CCCCNC(=S)N(CCN(CC)CC)Cc1cc2cc3c(cc2[nH]c1=O)OCO3 ?
Tb MetRS inh: 8.8*; HDAC3 inhib: -5.7; IDE cell activ: 4.2; IDE inh: 5.1; Efflux pump mplx: -0.1; CR mimetic SO: 98.8; TbMetRS confirm: 16.2*; Jurkat tox: 4.8; Tb MetRS inh FP: 8.1

What do the screens show for `O=C(O)c1ccc(CSc2nnc(COc3ccc(Cl)cc3Cl)o2)cc1`?
Tb MetRS inh: 47.6*; HDAC3 inhib: 5.9; IDE cell activ: 0.8; IDE inh: 7.4; Efflux pump mplx: 0.0; CR mimetic SO: 95.1; TbMetRS confirm: 59.9*; Jurkat tox: 9.1; Tb MetRS inh FP: 35.2*

Results for O=C(Nc1ccc(F)cc1)Nc1ccc(N2CCCC2)c(S(=O)(=O)Nc2ccccc2Cl)c1 ?
Tb MetRS inh: 11.3*; HDAC3 inhib: 11.4; IDE cell activ: 4.9; IDE inh: 8.8; Efflux pump mplx: -0.1; CR mimetic SO: 88.8; TbMetRS confirm: 26.6*; Jurkat tox: 66.6*; Tb MetRS inh FP: 44.4*

What do the screens show for `O=C(C1=C[C@@H](c2csc3ccccc23)C[C@@H](OCCCCO)O1)N1CCN(Cc2ccc3c(c2)OCO3)CC1`?
Tb MetRS inh: 11.5*; HDAC3 inhib: -4.4; IDE cell activ: -3.1; IDE inh: 4.0; Efflux pump mplx: 0.1; CR mimetic SO: 100.2; TbMetRS confirm: 48.3*; Jurkat tox: 0.8; Tb MetRS inh FP: 27.4*

What do the screens show for `Cc1ccc(S(=O)(=O)N2C[C@H]3C(=O)C[C@@H](c4ccccc4)N(S(=O)(=O)c4ccccc4)[C@H]3C[C@H]2c2ccccc2)cc1`?
Tb MetRS inh: 0.2
